{"data": "Measured values pooled from the literature", "target": "Delta-type opioid receptor (OPRD1, Homo sapiens, UniProt P41143)", "note": "pKi: −log10 of the molar value."}
{"Structure (SMILES)": "CCCCCCCCCCCCCCCC(=O)O", "read-out": "ligand displacement", "technique": "radioligand", "notes": "cell membranes", "pKi": 5.29}
{"Structure (SMILES)": "CC(=O)Nc1ccccc1-c1cnc2c(c1)C[C@@]1(OCCCc3ccccc3)[C@H]3Cc4ccc(O)c5c4[C@@]1(CCN3CC1CC1)[C@H]2O5", "read-out": "ligand displacement", "technique": "radioligand", "notes": "cell membranes", "pKi": "< 5.48"}
{"Structure (SMILES)": "C[C@@H](NC(=O)C[C@@H](N)Cc1ccc(O)cc1)C(=O)NCC(=O)N[C@@H](Cc1ccccc1)C(=O)NNC(=O)[C@H](Cc1ccccc1)NC(=O)CNC(=O)[C@@H](C)NC(=O)C[C@@H](N)Cc1ccc(O)cc1", "read-out": "ligand displacement", "technique": "radioligand", "pKi": 6.32}
{"Structure (SMILES)": "Cc1cc(O)cc(C)c1C[C@H](N)C(=O)N1Cc2ccccc2CC1C(=O)NCC(=O)NC(Cc1ccc(Cl)cc1)C(=O)N(C)CCC[C@@]1(c2ccc(F)cc2)OCc2cc(C#N)ccc21 (stereo in doubt)", "read-out": "cell-free assay", "pKi": 7.70}
{"Structure (SMILES)": "Cc1cc(/N=N/C(=O)NCC2(N(C)C)CCCCC2)ccc1F", "read-out": "cell-free assay", "pKi": 4.52}
{"Structure (SMILES)": "Cc1cc(O)cc(C)c1C[C@H](N)C(=O)N1Cc2ccccc2C[C@H]1C(=O)NCC(=O)NC(c1ccccc1)c1ccccc1", "read-out": "ligand displacement", "technique": "radioligand", "notes": "cell membranes", "pKi": 9.03}
{"Structure (SMILES)": "CN(C)C1(CNC(=O)/N=N/c2ccc(F)cc2)CCCCC1", "read-out": "cell-free assay", "pKi": 4.92}
{"Structure (SMILES)": "Cc1cc(O)cc(C)c1C[C@H](N)C(=O)N1Cc2ccccc2C[C@H]1C(=O)NCC(=O)NCc1ccc(Cl)cc1", "read-out": "ligand displacement", "technique": "radioligand", "notes": "cell membranes", "pKi": 9.59}
{"Structure (SMILES)": "C[C@@H](NC(=O)[C@@H](N)Cc1ccc(O)cc1)C(=O)NCC(=O)N[C@@H](Cc1ccc(Cl)cc1)C(=O)N(C)CCC[C@@]1(c2ccc(F)cc2)OCc2cc(C#N)ccc21", "read-out": "cell-free assay", "pKi": 8.80}
{"Structure (SMILES)": "COc1ccsc1CNCC[C@@]1(c2ccccn2)CCOC2(CCCC2)C1", "read-out": "cell-free assay", "pKi": 5.85}
{"Structure (SMILES)": "Cc1cc(O)cc(C)c1C[C@H](N)C(=O)N1Cc2ccccc2C[C@H]1C(=O)NCC(=O)NCc1ccc(N)cc1", "read-out": "ligand displacement", "technique": "radioligand", "notes": "cell membranes", "pKi": 8.70}
{"Structure (SMILES)": "Cc1cc(O)cc(C)c1C[C@H](N)C(=O)N[C@H](C)C(=O)NCC(=O)N[C@@H](Cc1ccc(Cl)cc1)C(=O)N(C)CCC[C@@]1(c2ccc(F)cc2)OCc2cc(C#N)ccc21", "read-out": "cell-free assay", "pKi": 8.40}
